One assay deals with CEM/C2. The assay can be described thus: Cytotoxicity against camptothecin-resistant human leukemic CEMC2 cell line. The class given is functional, cell-based. The method in brief: (§1)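 Human leukemia cells (CEM, or topoisomerase I-deficient CEM/C2) grown at 37 °C, 5% CO2 in RPMI 1640 with 10% FBS, glucose, HEPES, pyruvate and antibiotics. 2 × 10^4 exponentially growing cells seeded with graded drug concentrations, 72 h at 37 °C. Tetrazolium dye (CellTiter 96 aqueous one-solution) added for a further 2 h, absorbance read at 492 nm; IC50 reported.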

The test system of another assay is CCRF-CEM. Briefly: Cytotoxicity against human leukemic CEM cell line. The class given is functional, cell-based. The method in brief: as §1
Assay [1] is described as follows: Inhibitory activity against CDK1/Cyclin B from starfish oocytes. The arrangement: species or system Marthasterias glacialis. Particulars: oocyte. The method in brief: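 Starfish oocyte (M phase) CDK1/cyclin B, affinity-purified on p9CKShs1-sepharose. Buffer C (25 mM Mops pH 7.2, β-glycerophosphate, p-nitrophenyl phosphate, EGTA, 15 mM MgCl2, DTT, vanadate, phenyl phosphate), 1 mg/mL histone H1, 15 µM [γ-33P]ATP, 10 min at 30 °C. Read by P81 phosphocellulose binding, washing and scintillation counting; activity as percent of uninhibited control, DMSO controls.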

Assay [2] deals with Cyclin-dependent kinase 5/CDK5 activator 1 (Homo sapiens, UniProt Q00535). The assay can be described thus: Inhibitory activity against CDK5/p25. Format: protein-complex assay. The method in brief: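 Recombinant mammalian CDK5 and p25, expressed in E. coli as GST fusions, glutathione-agarose purified and mixed in equal amounts. Assayed in buffer C pH 7.2 with 1 mg/mL histone H1 and 15 µM [γ-33P]ATP, 10 min at 30 °C. P81 filter binding and scintillation counting; activity as percent of maximal activity without inhibitor.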
Chain of Cyclin-dependent kinase 5/CDK5 activator 1 (Q00535 whole entry, the tested form may be a part): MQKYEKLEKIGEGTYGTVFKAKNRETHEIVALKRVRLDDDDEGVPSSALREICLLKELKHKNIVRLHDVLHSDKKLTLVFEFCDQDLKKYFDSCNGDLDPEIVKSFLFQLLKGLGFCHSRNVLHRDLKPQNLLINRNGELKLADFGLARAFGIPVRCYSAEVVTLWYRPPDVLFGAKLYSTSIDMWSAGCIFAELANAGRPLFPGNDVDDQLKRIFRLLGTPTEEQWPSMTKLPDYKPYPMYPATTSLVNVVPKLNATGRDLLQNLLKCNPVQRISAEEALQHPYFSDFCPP
Chain of Cyclin-dependent kinase 5/CDK5 activator 1 (Q15078 whole entry, further chain, the tested form may be a part): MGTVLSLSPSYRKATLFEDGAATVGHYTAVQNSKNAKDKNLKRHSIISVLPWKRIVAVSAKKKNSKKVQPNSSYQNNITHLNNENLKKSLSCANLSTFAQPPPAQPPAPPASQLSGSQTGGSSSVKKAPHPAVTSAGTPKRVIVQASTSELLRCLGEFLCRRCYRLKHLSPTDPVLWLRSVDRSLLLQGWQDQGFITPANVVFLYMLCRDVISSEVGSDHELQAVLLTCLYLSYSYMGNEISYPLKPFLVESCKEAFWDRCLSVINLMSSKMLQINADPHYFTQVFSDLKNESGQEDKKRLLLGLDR

In assay [3] the target is Glycogen synthase kinase-3 (Homo sapiens, UniProt P49840+P49841). Briefly: Inhibitory activity against GSK3 from porcine brain. The arrangement: species or system Sus scrofa. As to conditions: target entry is the homologue from another species. The method in brief: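 GSK-3α/β purified from porcine brain on immobilized axin, diluted 1/100 in BSA/DTT. Buffer A (25 mM Tris-HCl pH 7.5, 10 mM MgCl2, EGTA, DTT, 50 µg/mL heparin), GS-1 peptide substrate (5 µL of 40 µM), 15 µM [γ-33P]ATP, 30 min at 30 °C. P81 phosphocellulose filters washed in dilute phosphoric acid and counted; activity relative to no-inhibitor control.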

Molecules are shown by their SMILES. Where only a bound is given, the exact number is not on record here.

Consider twelve compounds from ChEMBL document CHEMBL1148613, “Synthesis and biological evaluation of novel phenylcarbazoles as potential anticancer agents” (J Med Chem, 2006).

As a reminder, the IC50 is the concentration that gives 50% inhibition. A low value points to higher potency.

For `O=C1OC(=O)c2c1c1ccccc1c1[nH]c3ccc(O)cc3c21`, the IC50 with CEM/C2 is 32.3 µM; in the assay on CCRF-CEM, 14.7 µM; in assay [1], over 10 µM; in assay [2], over 10 µM.
With `O=C1c2c(c3c4ccccc4[nH]c3c3ccccc23)C(=O)N1C(CO)CO`, the IC50 was 4.95 µM with CEM/C2, 3.71 µM in the assay on CCRF-CEM, over 10 µM in assay [1] and over 10 µM in assay [2].
For `O=C1c2c(c3c4ccccc4[nH]c3c3ccccc23)C(=O)N1CCc1c[nH]cn1`, the IC50 in the assay with CEM/C2 is 2.92 µM; in the assay on CCRF-CEM, 1.58 µM; in assay [1], over 10 µM; in assay [2] it was over 10 µM.
`O=C1c2c(c3c4cc(O)ccc4[nH]c3c3ccccc23)C(=O)N1C(CO)CO`: the IC50 is 4.96 µM in the assay on CEM/C2, 2.84 µM in the assay with CCRF-CEM, over 10 µM in assay [1] and over 10 µM in assay [2].
Turning to `O=C1NC(=O)c2c1c1ccccc1c1[nH]c3ccc(O)cc3c21`, the IC50 in assay [3] is 0.46 µM; in the assay on CEM/C2, over 25 µM; with CCRF-CEM, over 25 µM; in assay [1], 0.58 µM; in assay [2], 0.25 µM.
As for `CN(C)CCN1C(=O)c2c(c3c4cc(O)ccc4[nH]c3c3ccccc23)C1=O`, the IC50 is 0.0187 µM with CEM/C2, 0.0122 µM in the assay with CCRF-CEM, over 10 µM in assay [1] and over 10 µM in assay [2].
With `CN1C(=O)c2c(c3c4ccccc4[nH]c3c3ccccc23)C1=O`, the IC50 in the assay with CEM/C2 was over 100 µM; with CCRF-CEM it was over 100 µM; in assay [1], over 10 µM; in assay [2], over 10 µM.
In the case of `CN1C(=O)c2c(c3c4cc(O)ccc4[nH]c3c3ccccc23)C1=O`, the IC50 in the assay on CEM/C2 is 4.17 µM; in the assay on CCRF-CEM, 1.64 µM; in assay [1] it was over 10 µM; in assay [2], over 10 µM.
For the compound `CN(C)CCN1C(=O)c2c(c3c4ccccc4[nH]c3c3ccccc23)C1=O`, the IC50 in the assay on CEM/C2 is 0.335 µM; with CCRF-CEM, 0.11 µM; in assay [1], over 10 µM; in assay [2] it was over 10 µM.
Take `O=C1OC(=O)c2c1c1ccccc1c1[nH]c3ccccc3c21`: the IC50 with CEM/C2 was over 50 µM; in the assay on CCRF-CEM, over 25 µM; in assay [1], over 10 µM; in assay [2] it was over 10 µM.
On to `O=C1c2c(c3c4cc(O)ccc4[nH]c3c3ccccc23)C(=O)N1CCc1c[nH]cn1`, for which the half-inhibitory concentration (IC50) is 1.9 µM with CEM/C2, 0.715 µM with CCRF-CEM, over 10 µM in assay [1] and over 10 µM in assay [2].
On to `O=C1NC(=O)c2c1c1ccccc1c1[nH]c3ccccc3c21`, for which the half-inhibitory concentration (IC50) in assay [3] is 20 µM; with CEM/C2, over 100 µM; with CCRF-CEM, over 100 µM; in assay [1], 80 µM; in assay [2], 8.5 µM.
